Screens from PubChem.
Tb MetRS inh: Trypanosoma brucei MetRS inhibition; purified T. brucei MetRS, ATP depletion, Kinase-Glo luminescence; inhibition, % at 11.9 µM; hit rate 0.4% among 360,000; AID 624268;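 active = inhibition above a per-plate cutoff of the control wells' mean inhibition plus 3 SD, cut at about 5.5% in these data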
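assay system = parasite MetRS enzyme | timing = 15 min preincubation, 2 h reaction, all 25 °C | evaluation = percent inhibition relative to median high and low control wells | medium = HEPES buffer containing pyrophosphatase, BSA, spermine, DTT | compound = single dose, 11.9 µM final nominal, 0.9% final DMSO | detection = Kinase-Glo luminescence, ATP depletion format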
AI-2 QS modul: Vibrio harveyi AI-2 quorum sensing modulation; Vibrio harveyi JMH597 AI-2 luminescence/OD600 ratio, 9 h; active compounds read low; strain lacks LuxN and CqsS sensors; 0 = neutral-control median; activity change, % at 7.5 µM; hit rate 0.4% among 300,000; AID 2094; in the data active = activity change below about -75%, passing the limit was not always enough;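 also: luminescence divided by OD600 gain over 9 h not by final OD600 alone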
MsrA inhibitor: inhibitors of bovine MsrA; purified bovine MsrA, absorbance read-out; inhibition, % at 15.5 µM; hit rate 0.75% among 360,000; AID 651718; in the data active = inhibition above about 4.5%
AHR act: human AHR activation; activation, % at 5 µM; hit rate 2.5% among 320,000; AHR-responsive luciferase reporter cells, luminescence; AID 2796; P35869; in the data active = activation above about 47%
Target sequence (P35869 whole entry, looked up): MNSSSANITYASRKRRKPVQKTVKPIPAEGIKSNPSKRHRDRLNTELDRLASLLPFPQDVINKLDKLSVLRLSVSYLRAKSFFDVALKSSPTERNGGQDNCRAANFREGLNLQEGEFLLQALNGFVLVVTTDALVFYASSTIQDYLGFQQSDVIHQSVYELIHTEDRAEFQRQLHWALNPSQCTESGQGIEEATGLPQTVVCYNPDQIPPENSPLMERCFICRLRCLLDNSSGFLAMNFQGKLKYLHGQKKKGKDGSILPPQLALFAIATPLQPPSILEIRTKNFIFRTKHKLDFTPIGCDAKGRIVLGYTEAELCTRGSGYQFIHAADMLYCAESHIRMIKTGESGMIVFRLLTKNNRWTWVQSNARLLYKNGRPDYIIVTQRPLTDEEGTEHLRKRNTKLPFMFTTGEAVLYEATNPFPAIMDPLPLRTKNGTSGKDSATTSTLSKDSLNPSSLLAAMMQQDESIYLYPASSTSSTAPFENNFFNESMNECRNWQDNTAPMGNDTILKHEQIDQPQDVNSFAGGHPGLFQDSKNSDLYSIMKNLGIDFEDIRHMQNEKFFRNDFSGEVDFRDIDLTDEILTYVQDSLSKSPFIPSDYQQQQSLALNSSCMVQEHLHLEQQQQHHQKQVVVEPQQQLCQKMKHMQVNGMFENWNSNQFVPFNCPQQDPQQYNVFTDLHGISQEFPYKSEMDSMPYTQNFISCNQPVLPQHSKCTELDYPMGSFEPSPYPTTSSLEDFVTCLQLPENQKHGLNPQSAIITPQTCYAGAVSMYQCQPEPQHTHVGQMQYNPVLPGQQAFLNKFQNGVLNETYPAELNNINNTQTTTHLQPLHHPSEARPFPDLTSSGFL
bovine MsrA act: bovine methionine sulfoxide reductase A activation; activation, % at 10.6 µM; hit rate 0.3% among 360,000; purified bovine MsrA, absorbance read-out; in the data active = activation above about 7.5%
HTR2A ag: agonists of mouse serotonin 5-HT2A receptor (HTR2A); CHO-K1 mHTR2A beta-arrestin complementation, luminescence; percent of 30 µM serotonin response; activation, % at 7.6 µM; hit rate 0.66% among 360,000;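 active = activation above a run cutoff, the mean activation of all tested compounds plus 3 SD, cut at about 14% in these data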
OPRM1 ag: activates human mu opioid receptor in HTR2A counterscreen. shares compounds with HTR2A ag. U2OS OPRM1 beta-arrestin PathHunter, luminescence; DMSO 0%, DAMGO 9.3 µM 100%. activation, % at 9.3 µM. hit rate 5.3% among 2,300. AID 624380;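 active = mean activation above the mean of DMSO-only wells plus 3 SD, cut at about 0.5% in these data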
m5-HT2A ag conf: mouse HTR2A agonism confirmed; CHO-K1 PathHunter beta-arrestin recruitment, luminescence; DMSO 0%, 30 µM serotonin 100%; activation, % at 7.6 µM; shares compounds with HTR2A ag; hit rate 19% among 2,300;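 active = mean activation across triplicates above the hit threshold derived in the original primary screen, cut at about 15% in these data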
Of the large screens only hits and unclear results are named; the others gave an inactive call (follow-up assays come after a bar, where shown). This is a sample that favours compounds with a hit; in the whole collection about 4.4% have one here.

O=[N+]([O-])c1ccc(N2CCCC(C(F)(F)F)C2)c2ccncc12 (centres undefined)	none
Nc1ccc2ccc3cccc[n+]3c2c1	none
COC(=O)C1=C(c2ccc(F)cc2F)C[C@@H]2CC[C@H]1N2C(=O)N1CCCCC1	none (no result: AI-2 QS modul)
Nc1cc(Cl)cc(Cl)c1	none (no result: AI-2 QS modul)
O=C(Cc1ccccc1)N1CCN(Cc2ccc(Cl)cc2)CC1	none (no result: AI-2 QS modul, AHR act)
COc1ccc(OCC(=O)N2CCN(Cc3c[nH]c4ccccc34)CC2)cc1	HTR2A ag 26 (no result: AHR act) | OPRM1 ag inactive | m5-HT2A ag conf 16
COc1cccc(CN2CCN(C(=O)Cc3ccccc3OC)CC2)c1	HTR2A ag 19 | OPRM1 ag inactive | m5-HT2A ag conf inactive
O=C(C(Cc1ccccc1)NS(=O)(=O)c1ccc(F)cc1)N1CCC2(CC1)OCCO2 (centres undefined)	HTR2A ag 17 | OPRM1 ag inactive | m5-HT2A ag conf inactive
c1ccc2c(CCNCc3ccc4c(c3)OCO4)c[nH]c2c1	HTR2A ag 30 | OPRM1 ag inactive | m5-HT2A ag conf 38
CCN(CC)C(=O)COc1cc(C)cc2oc(=O)c3c(c12)CCCC3	HTR2A ag 14 (no result: AHR act) | OPRM1 ag inactive | m5-HT2A ag conf inactive
O=C(NC(Cc1ccccc1)C(=O)N1CCC2(CC1)OCCO2)C1CCCCC1 (centres undefined)	none
COC(=O)C1=C(c2ccc(OC)c(OC)c2)C[C@@H]2CC[C@H]1N2C(=O)NCCNC(C)=O	none (no result: AI-2 QS modul)
Cc1ccc(-c2nc3ccc(C)cn3c2CC(=O)N(C)C)cc1	HTR2A ag 29 | OPRM1 ag inactive | m5-HT2A ag conf inactive
CCCN1CCC[C@@H]2Cc3[nH]ncc3C[C@H]21	HTR2A ag 42 | OPRM1 ag inactive | m5-HT2A ag conf 171
N#Cc1c(/N=C/C2C(=O)NC(=S)NC2=O)sc2c1CCCC2	HTR2A ag 15 | OPRM1 ag inactive | m5-HT2A ag conf 36
CCN(CC)c1ccc(/C=C2\C(=O)NC(=O)N(Cc3ccco3)C2=O)cc1	none
CCOc1ccc(CNCCc2ccc3c(c2)OCO3)cc1	none
Cn1cccc1CN1CCN(C(=O)COc2ccccc2)CC1	none
COc1ccc2[nH]cc(CCN(C)C)c2c1	HTR2A ag 49 | OPRM1 ag inactive | m5-HT2A ag conf 36
CCCCC(=O)N/N=C/c1c(O)n(Cc2ccco2)c(=O)[nH]c1=O	none
O=c1[nH]c(=S)n(-c2cccc(Cl)c2)c(O)c1C=NCCN1CCNCC1	none
O=C(Cc1ccccc1)N1CCN(Cc2c[nH]c3ccccc23)CC1	HTR2A ag 22 | OPRM1 ag inactive | m5-HT2A ag conf inactive
CC(=O)C1C(N2CC2)CC2C3CCC4=CC(=O)CCC4(C)C3CCC21C (centres undefined)	none (no result: AI-2 QS modul, AHR act)
CCOc1ccccc1CNCCc1ccc2c(c1)OCO2	HTR2A ag 53 | OPRM1 ag inactive | m5-HT2A ag conf 25
Cc1cccc(CCNCc2cc3cccc(C)c3[nH]c2=O)c1	HTR2A ag 21 (no result: AHR act) | OPRM1 ag inactive | m5-HT2A ag conf inactive
CC12CN3CC(C)(CN(C1)P3(=O)Oc1ccccc1)C2=O (centres undefined)	none
Nc1cc(C(=O)Nc2ccc(Cl)cc2)ccc1N1CC2CC(C1)c1cccc(=O)n1C2 (centres undefined)	none
COc1cc(CNCCc2c[nH]c3ccccc23)cc(OC)c1	none
CC1=CC(=C2C(=O)NC(=O)NC2=O)C=C(C(F)(F)F)N1Cc1ccccc1	none
Clc1ccccc1CNCCc1c[nH]c2ccccc12	HTR2A ag 23 (no result: AI-2 QS modul, AHR act) | OPRM1 ag 1.1 | m5-HT2A ag conf 51
CC12CN3CC(c4ccccc4)(CN(C1)C31CCCCC1)C2=O	HTR2A ag 16 | OPRM1 ag inactive | m5-HT2A ag conf inactive
O=C(Cc1c(-c2ccccc2)nc2ccc(Br)cn12)N1CCCC1	none (no result: AI-2 QS modul, AHR act)
CNCC(=O)c1ccc(O)c(O)c1	HTR2A ag 31 (no result: AI-2 QS modul, AHR act) | OPRM1 ag inactive | m5-HT2A ag conf 90
CCc1ccc(CNCCc2c[nH]c3ccccc23)cc1	HTR2A ag 16 | OPRM1 ag inactive | m5-HT2A ag conf inactive
Clc1ccc(NC2=NCCCS2)cc1Cl	none
CC(=O)NC(Cc1ccc(N(CCCl)CCCl)cc1)C(=O)O (centres undefined)	none
O=C(O)c1nn(Cc2ccc(Cl)cc2Cl)c2ccccc12	none
O=C(/C=C/c1ccccc1)NC(=S)N1C[C@H]2C[C@H](C1)c1cccc(=O)n1C2	none
CCCN1CCC[C@@H](c2cccc(O)c2)C1	HTR2A ag 23 (no result: AI-2 QS modul) | OPRM1 ag inactive | m5-HT2A ag conf 64
CCCN1CCC[C@H](c2cccc(O)c2)C1	HTR2A ag 38 (no result: AI-2 QS modul) | OPRM1 ag inactive | m5-HT2A ag conf 122
O=C(O)c1nn(Cc2ccc(Cl)cc2)c2ccccc12	HTR2A ag 15 (no result: AI-2 QS modul, AHR act) | OPRM1 ag inactive | m5-HT2A ag conf inactive
N#Cc1ccc2nc(-c3ccc(CN4CCC(n5nnc6ccccc65)CC4)cc3)c(-c3ccccc3)nc2c1	none (no result: Tb MetRS inh, AI-2 QS modul, AHR act, bovine MsrA act, HTR2A ag)
COc1ccc(N2C(=O)/C(=C/c3ccc(OC)c(OC)c3)C(=O)NC2=S)cc1	none (no result: AHR act)
COc1cc(/C=C2\C(=O)NC(=O)N(c3ccccc3)C2=O)cc(OC)c1OC	HTR2A ag 15 | OPRM1 ag inactive | m5-HT2A ag conf inactive
COc1ccc(N2C(=O)/C(=C/c3ccc(C)o3)C(=O)NC2=S)c(OC)c1	HTR2A ag 23 | OPRM1 ag inactive | m5-HT2A ag conf inactive
c1ccc(CNCCc2c[nH]c3ccccc23)cc1	HTR2A ag 41 | OPRM1 ag inactive | m5-HT2A ag conf 20
CCC1=CCN(CCc2c(C)[nH]c3ccccc23)CC1	none
Cc1cccc(C)c1OP(N)(=O)Oc1c(C)cccc1C	HTR2A ag 18 | OPRM1 ag inactive | m5-HT2A ag conf inactive
COC1=C(C)C(=O)O[C@]12C(=O)C(C)=C1CCCCN3[C@H]([C@@H]4C[C@H](C)C(=O)O4)CC[C@]132	none (no result: AI-2 QS modul)
COC(=O)C1=C(c2ccc(OC)c(OC)c2)C[C@@H]2CC[C@H]1N2C(=O)NCCOc1ccc(OC)cc1	none (no result: AI-2 QS modul)
COc1ccc(OC)c(/C=N/OC(=O)Nc2ccc(Cl)cc2)c1	none
C[C@@H](N)Cc1cnc[nH]1	HTR2A ag 15 | OPRM1 ag inactive | m5-HT2A ag conf inactive
COc1cc(CNCCc2c[nH]c3ccccc23)cc(OC)c1OC	none (no result: AI-2 QS modul, AHR act)
COc1ccc2c(c1)[C@@]13CCC=C[C@H]1[C@@H](C2)NCC3	none (no result: AI-2 QS modul)
Cc1ccccc1CN1CCN(C(=O)Cc2ccccc2)CC1	HTR2A ag 17 | OPRM1 ag inactive | m5-HT2A ag conf inactive
O=C(COc1ccccc1)N1CCN(Cc2c[nH]c3ccccc23)CC1	HTR2A ag 16 | OPRM1 ag inactive | m5-HT2A ag conf inactive
